Rows were chosen to be rich in hits. Some 3.5% of all compounds tested hit in one or more screens of this group.
rRNA inh HTS: inhibits bacterial ribosomal RNA function over humanized ribosomes | E. coli WT GFP vs humanized-ribosome RFP mutants, fluorescence, 24 h; hits give low values; DMSO median 0, no signal -100 | GFP signal change (wild-type ribosome), % (no concentration beside the values) | hit rate 1.6% among 350,000 | AID 720706;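 active means significant combined selectivity score with lowered wild-type GFP, culture density cut under 30%, mutant RFP and density less affected; inactive means any of these conditions unmet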
Cneo AK release: Cryptococcus neoformans lysis via adenylate kinase release; AID 651654; lysis activity, % at 15 µM; C. neoformans lysis, adenylate kinase release luminescence, 4 h; normalised: neutral wells 0, clomiphene wells 100; hit rate 0.2% among 360,000;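 active means mean lysis activity across replicates of at least 80%, whatever share of replicates individually reach that level; inactive means mean lysis activity below 80%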
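Test system: log-phase Cryptococcus neoformans yeast cells. Input: 5 × 10^6 yeast cells/mL. Medium: fresh YPD growth medium. Doses: single dose. Incubation: static 4 h at 37 °C with compound, 1 h detection. Measured by: luminescent adenylate kinase detection reagent. Read-out: signal increase indicating cell lysis. Benchmarks: Clomiphene.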
HIV Env fusion: inhibitors of HIV Env-mediated cell fusion. HeLa-JRFL Env/CEM21 cell fusion, luciferase. inhibition, % at 12.3 µM. hit rate 1.1% among 360,000. AID 651610;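 active means mean replicate inhibition score of at least 50 and every replicate individually at or above 50; inconclusive means only one of the two criteria met; inactive means mean below 50 and not all replicates reaching 50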
ERAP1 inh: inhibitors of human ERAP1 aminopeptidase. Q9NZ08. hit rate 0.15% among 340,000. inhibition, % at 10.7 µM. recombinant ERAP1, Leu-AMC fluorescence, 60 min;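 active means mean replicate inhibition of at least 30%, or all replicates individually reaching that 30% level; inactive means mean below 30% and not every replicate reaching it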
FGF22 binding: FGF22 (human) thermal shift binding | Q9HCT0 | recombinant FGF22 thermal shift, SYPRO orange fluorescence; percent of sucrose octasulfate shift, DMSO zero | activity (Tm shift, normalised), % at 9.99 µM | hit rate 1.5% among 340,000;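 active means mean Tm shift, scaled 0 neutral to 100 positive control, at about 1.3% or above, every replicate too, limit read from the data; inconclusive means no clear call, values can overlap the other calls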
Target sequence (Q9HCT0 whole entry, looked up): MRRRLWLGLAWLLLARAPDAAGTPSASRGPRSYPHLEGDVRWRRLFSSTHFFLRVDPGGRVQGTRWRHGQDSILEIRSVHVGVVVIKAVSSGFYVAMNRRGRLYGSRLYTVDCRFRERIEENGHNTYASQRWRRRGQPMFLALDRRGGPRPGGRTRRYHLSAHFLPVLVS
PGC1a acetyl inh: PGC1a acetylation modulation, inhibitor mode; U2OS PGC1a acetylation, AlphaScreen anti-acetyl-lysine; with virally co-expressed GCN5 acetyltransferase; inhibition, % at 15.6 µM; hit rate 0.17% among 350,000;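 active means every replicate shows inhibition of at least 40%; inconclusive means mean inhibition at least 40% but some replicate below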
Hits are given with their value; n = inactive; u = inconclusive; x = no result given; ! = not confirmed by another sample; [ ] = dose if it differs, or a comment.

SMILES	rRNA inh HTS	Cneo AK release	HIV Env fusion	ERAP1 inh	FGF22 binding	PGC1a acetyl inh
CC1(C)CC(N2CCN(Cc3ccccc3)CC2)=CC(=[N+]2CCCCC2)C1	n	n	n	n	x	n
COc1cc(/C=C/c2cc(C(=O)O)c3ccccc3n2)ccc1OC(F)F	-25.9	x	n	n	n	n
Cc1ccc(N(CC(=O)NC(C)(C)C)C(=O)CNC(=O)c2cccs2)c(C)c1	n	x	n	n	43.1	x
CCSC1=NC(C)(C)C=C(/C=C/c2ccc(Cl)cc2Cl)N1	x	n	x	x	x	n
Cc1cccc(OCCN2C(=O)C(=O)c3cc(C)ccc32)c1	n	n	n	n	n	n
CN(CC(=O)Nc1ccc(F)cc1)C(=O)Cn1c(=O)oc2ccccc21	n	n	n	n	n	n
O=C(NCc1cccnc1)Nc1ccc2c(c1)OCO2	n	x	n	n	43.2	n
COc1cc(NC2c3ccccc3C(=O)N2Cc2ccccc2)cc(OC)c1OC (stereo unspecified)	n	n	72.5	n	n	n
O=[N+]([O-])c1cc(CN2CCN(c3cccc(C(F)(F)F)c3)CC2)c2cccnc2c1O	n	x	n	n	43.1	x
COc1ccc(C(=O)Oc2ccc(/C=N/O)cc2)cc1	-26	x	n	n	x	n
OC(COC(c1ccccc1)c1ccccc1)CN1CCCCC1 (stereo unspecified)	x	n	x	x	x	n
OCCC1CN(Cc2nc(-c3ccccc3)cs2)CCN1Cc1ccc(F)cc1 (stereo unspecified)	x	n	n	n	43	n
COCC(=O)N1[C@@H](CO)[C@@H](c2ccccc2)C12CN(Cc1cc(F)ccc1F)C2	n	x	x	n	n	n
COc1ccccc1N(CC(=O)NCCSc1ccccc1)S(=O)(=O)c1ccccc1	-31	n	n	n	n	n
N#Cc1c(NCc2ccccc2)ccnc1NCc1cccnc1	x	n	107	x	x	n
O=C(NC(=S)NCC1COc2ccccc2O1)c1ccccc1 (stereo unspecified)	x	161	x	x	x	n
COc1ccc(NC(=S)NC(=O)c2ccccc2Cl)cc1	n	n	n	n	43	x
Cc1ccc(-c2cc(C(=O)NNC(=O)c3csc(N4CCOCC4)n3)c3ccccc3n2)cc1	-19	n	n	n	n	n
COCC(=O)N1CC[C@H]2[C@@H]1c1cc(-c3cccc(OC)c3)ccc1N(C)[C@H]2CO	n	n	x	n	n	n
Cc1nn(-c2ccccc2)c(C)c1NC(=O)COc1ccc2ccccc2c1	-19.6	n	x	n	n	n
C[C@@H]1CN([C@@H](C)CO)C(=O)c2cc(-c3cncnc3)cnc2O[C@H]1CN(C)C(=O)Cc1ccccc1	n	80	n	n	n	n
COc1ccccc1OCCCOc1ccc(/C=C2\SC(=O)NC2=O)cc1OC	n	n	n	n	n	n
CC[C@@H]1CC=C[C@H]2[C@H]1C(=O)N(Cc1ccccc1)[C@H]2c1ccc(C(F)(F)F)cc1	n	n	57.0	n	n	x
COc1ccc(N2CCN(S(=O)(=O)c3ccc(OC)cc3)CC2)cc1	n	n	x	n	n	n
C=CCn1c(=S)sc2c(=O)[nH]cnc21	-23	n	n	n	n	n
SMILES	rRNA inh HTS	Cneo AK release	HIV Env fusion	ERAP1 inh	FGF22 binding	PGC1a acetyl inh
CCOc1ccc(N(C(=O)/C=C/C(=O)Nc2cc(C)on2)C(C(=O)NC2CCCC2)c2ccccc2C)cc1 (stereo unspecified)	n	n	x	n	n	n
COc1ccc(CN(C)C[C@@H]2OCCCC[C@H](C)Oc3ccc(NC(=O)c4ccccc4)cc3C(=O)N([C@@H](C)CO)C[C@H]2C)cc1	n	n	n	n	x	n
O=C(COc1nsnc1N1CCOCC1)N/N=C/c1ccccc1O	-21.5	x	x	n	n	x
Cc1sc2nc(CN3CCOCC3)nc(N3CCN(S(=O)(=O)c4ccccc4)CC3)c2c1C	-24	n	n	n	n	n
CC1=C(C(=O)OC2CCCCCC2)C(c2ccc(C)o2)C2=C(CCCC2=O)N1 (stereo unspecified)	n	n	x	n	n	n
C/C(=C\c1ccccc1)CN1CCN(C)CC1	n	n	n	n	n	n
NS(=O)(=O)c1cccc(NC(=O)CSc2nn(-c3ccccc3)c(=S)s2)c1	x	n	n	x	x	n
N#CC1=C(c2ccccc2)/C(=C/c2ccccc2)OC1=O	x	x	x	x	x	n
CC(=O)c1sc(N/N=C/c2cccc(O)c2)nc1C	-20.7	n	n	n	n	n
CCCCOc1ccc(C)cc1CN(CCO)CCO	x	n	x	x	x	x
Cc1[nH]c2ccccc2c1C(=O)/C=C\c1ccccc1Cl	x	x	n	x	x	x
Cn1c(Cn2c(=O)sc3ccccc32)nnc1SCC(=O)Nc1ccc2c(c1)OCO2	n	n	n	n	43.9	n
Cc1ccc(NC(=O)COC(=O)Cn2ccc(=O)[nH]c2=O)cc1C	n	n	x	n	n	x
O=C(OCC(=O)N1CCN(Cc2ccccc2)CC1)c1cc(Cl)ccc1[N+](=O)[O-]	n	n	x	n	n	n
CC1CCCCC1NC(=O)c1ccc(-n2cncn2)c([N+](=O)[O-])c1 (stereo unspecified)	n	x	x	n	n	x
CC1CCCC(C)N1C(=O)c1cccc2c1-c1ccccc1/C2=N/O (stereo unspecified)	x	n	x	x	x	n
C[C@@H]1CCCCO[C@@H](CN(C)Cc2ccccc2)[C@H](C)CN([C@H](C)CO)C(=O)c2cc(NC(=O)Nc3ccc(F)cc3)ccc2O1	n	n	n	n	n	n
COc1ccc(S(=O)(=O)N2CC[C@@H]3[C@H](CO)Nc4ccc(-c5cccc(C#N)c5)cc4[C@@H]32)cc1	n	n	x	n	n	n
NS(=O)(=O)c1cccc(NC(=O)Nc2ccc(Cl)cc2)c1	-31	n	n	n	n	n
CNC[C@@H]1OCCCC[C@@H](C)Oc2ccc(NC(=O)CCC(F)(F)F)cc2C(=O)N([C@@H](C)CO)C[C@@H]1C	n	n	n	n	x	n
Nc1ccc(O)cc1C(=O)OCC(=O)c1ccc(C2CCCCC2)cc1	x	x	83.8	x	x	x
Cc1ccc(S(=O)(=O)c2nc(-c3ccccc3Cl)oc2N(C)C)cc1	n	n	56.0	n	n	n
COc1cc(NC(=O)CNC(=O)Cn2c(C)cc3ccccc3c2=O)cc(OC)c1OC	n	n	n	n	n	n
CCC1(C)Cc2c(sc3nc(SC)nc(NCCN(C)C)c23)CO1 (stereo unspecified)	x	n	n	x	x	x
COc1ccc(S(=O)(=O)Nc2ccc3c(c2)C(=O)N([C@H](C)CO)C[C@@H](C)[C@@H](CN(C)Cc2ccc(C(F)(F)F)cc2)OCCCC[C@@H](C)O3)cc1	n	n	55.3[16.7 µM]	n	n	n
CC1(C)CC(NC(=O)COc2ccccc2Cl)CC(C)(C)N1	n	n	n	n	44	x

Screening results: PubChem BioAssay, Broad Institute
